Experimental data as given in ChEMBL document CHEMBL3745659, “Synthesis and Characterization of 4,11-Diaminoanthra[2,3-b]furan-5,10-diones: Tumor Cell Apoptosis through tNOX-Modulated NAD(+)/NADH Ratio and SIRT1” (J Med Chem, 2015).
Active and inactive are the calls of the source. No cut-off for these calls is given here.

What was measured:
K562 [1] = assay: Drug uptake in human K562 cells at 3 uM incubated for 2 hrs in presence of verapamil by flow cytometric analysis; type: ADME, cell-based; settings: k562, 2 h
Summary of the method: (§1)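 K562 and K562/4 cells incubated 2 h with 3 µM compound; uptake measured by flow cytometry as ratios (arbitrary units) of mean fluorescence channels of the histograms; verapamil (10 µM), a Pgp transport blocker, added 30 min before compound where used.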

CCRF-CEM = assay: Antiproliferative activity against human CEM cells after 72 hrs by MTT assay; type: functional, cell-based
[2] = Drug uptake in human K562/4 cells at 3 uM incubated for 2 hrs by flow cytometric analysis; type: ADME, cell-based; settings: k562/4, 2 h; summary of the method: as §1
[3] = Antiproliferative activity against human K562/4 cells after 72 hrs by MTT assay; type: functional, cell-based; settings: K562/4, 72 h
L1210 = assay: Antiproliferative activity against mouse L1210 cells after 72 hrs by MTT assay; settings: L1210, 72 h
[4] = Antiproliferative activity against human HCT116 cells after 72 hrs by MTT assay; type: functional, cell-based; settings: HCT-116, 72 h
K562 [5] = assay: Antiproliferative activity against human K562 cells after 72 hrs by MTT assay; type: functional, cell-based; settings: K562, 72 h
AGS [6] = assay: Downregulation of tNOX protein level in human AGS cells at 0.1 to 0.5 uM after 24 hrs by Western blot analysis; type: functional, cell-based
[7] = Drug uptake in human K562/4 cells at 3 uM incubated for 2 hrs in presence of verapamil by flow cytometric analysis; type: ADME, cell-based; settings: k562/4, 2 h; summary of the method: as §1
HeLa = assay: Antiproliferative activity against human HeLa cells after 72 hrs by MTT assay; type: functional, cell-based
[8] = target: T1, DNA topoisomerase 1 (Homo sapiens) (UniProt P11387); assay: Inhibition of Top1 (unknown origin)-mediated relaxation of pBR322 DNA at 2.5 uM incubated for 30 mins by ethidium bromide staining-based gel electrophoresis assay
T1 sequence (whole entry): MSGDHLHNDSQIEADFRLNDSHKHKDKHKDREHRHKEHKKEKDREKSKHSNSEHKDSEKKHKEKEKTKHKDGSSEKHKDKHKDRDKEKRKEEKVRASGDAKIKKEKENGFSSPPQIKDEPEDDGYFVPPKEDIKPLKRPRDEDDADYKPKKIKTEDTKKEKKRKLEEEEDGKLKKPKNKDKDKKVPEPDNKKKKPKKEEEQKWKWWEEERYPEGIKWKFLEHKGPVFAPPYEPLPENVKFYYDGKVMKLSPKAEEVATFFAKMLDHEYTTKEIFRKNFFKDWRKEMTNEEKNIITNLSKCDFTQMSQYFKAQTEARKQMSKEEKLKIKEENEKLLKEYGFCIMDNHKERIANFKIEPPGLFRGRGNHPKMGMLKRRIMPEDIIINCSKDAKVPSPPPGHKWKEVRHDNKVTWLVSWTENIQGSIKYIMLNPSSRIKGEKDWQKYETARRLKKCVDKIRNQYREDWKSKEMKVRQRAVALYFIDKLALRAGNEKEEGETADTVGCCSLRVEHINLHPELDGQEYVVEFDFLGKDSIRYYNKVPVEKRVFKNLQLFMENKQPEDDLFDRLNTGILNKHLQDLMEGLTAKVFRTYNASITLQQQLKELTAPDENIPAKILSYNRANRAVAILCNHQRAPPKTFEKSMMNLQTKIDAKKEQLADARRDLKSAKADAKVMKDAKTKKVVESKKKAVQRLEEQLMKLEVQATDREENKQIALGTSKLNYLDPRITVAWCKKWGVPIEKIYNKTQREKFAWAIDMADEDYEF
Summary of the method: (§2)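 Supercoiled pBR322 plasmid treated with Top1 without drug or with compound at 0.5, 2.5 or 10 µM; camptothecin as reference; relaxation assessed by gel electrophoresis.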

[9] = target: T1, DNA topoisomerase 1 (Homo sapiens); assay: Inhibition of Top1 (unknown origin)-mediated relaxation of pBR322 DNA at 0.5 uM incubated for 30 mins by ethidium bromide staining-based gel electrophoresis assay; summary of the method: as §2
AGS [10] = assay: Upregulation of phosphorylated p53 level in human AGS cells at 1 and 5 uM after 24 hrs by Western blot analysis; type: functional, cell-based
AGS [11] = assay: Induction of apoptosis in human AGS cells assessed as early apoptotic cells at 10 uM after 24 hrs by annexin V-FITC staining-based flow cytometric analysis (Rvb=9.8%); type: functional
Summary of the method: (§3)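 AGS cells exposed to compound for 24 h; Annexin V-FITC staining and flow cytometry used to give percentage of apoptotic cells; mean ± S.E. from at least three independent experiments.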

AGS [12] = assay: Upregulation of acetylated p53 level in human AGS cells at 1 and 5 uM after 24 hrs by Western blot analysis; type: functional, cell-based
AGS [13] = assay: Upregulation of total p53 level in human AGS cells at 1 and 5 uM after 24 hrs by Western blot analysis; type: cell-based
AGS [14] = assay: Downregulation of Bid protein level in human AGS cells after 24 hrs by Western blot analysis; type: functional, cell-based
AGS [15] = assay: Induction of apoptosis in human AGS cells assessed as late apoptotic cells at 10 uM after 24 hrs by annexin V-FITC staining-based flow cytometric analysis (Rvb=5.5%); type: functional; summary of the method: as §3
K562 [16] = assay: Resistance index, ratio of IC50 for human K562/4 cells to IC50 for human K562 cells; type: functional
AGS [17] = assay: Induction of apoptosis in human AGS cells after 24 hrs by annexin V-FITC staining-based flow cytometric analysis; type: functional, cell-based; summary of the method: as §3
AGS [18] = assay: Induction of apoptosis in human AGS cells assessed as necrotic cells at 10 uM after 24 hrs by annexin V-FITC staining-based flow cytometric analysis (Rvb=1.1%); type: functional
AGS [19] = assay: Downregulation of SIRT1 protein level in human AGS cells at 1 and 5 uM after 24 after 24 hrs by Western blot analysis; type: functional, cell-based
AGS [20] = assay: Downregulation of tNOX protein level in human AGS cells at 1 and 5 uM after 24 hrs by Western blot analysis; type: functional, cell-based
AGS [21] = assay: Induction of apoptosis in human AGS cells assessed as viable cells at 10 uM after 24 hrs by annexin V-FITC staining-based flow cytometric analysis (Rvb=83.7%); type: functional; summary of the method: as §3
AGS [22] = assay: Upregulation of caspase3-directed PARP cleavage in human AGS cells at 5 uM after 24 hrs by Western blot analysis; type: functional, cell-based
[23] = target: T2, NAD-dependent protein deacetylase sirtuin-1 (Homo sapiens) (UniProt Q96EB6); assay: Inhibition of human recombinant SIRT1 deacetylase activity using Arg-His-Lys-Lys(epsilon-acetyl)-AMC as substrate at 5 uM incubated for 45 mins by fluorescence analysis
T2 sequence (whole entry): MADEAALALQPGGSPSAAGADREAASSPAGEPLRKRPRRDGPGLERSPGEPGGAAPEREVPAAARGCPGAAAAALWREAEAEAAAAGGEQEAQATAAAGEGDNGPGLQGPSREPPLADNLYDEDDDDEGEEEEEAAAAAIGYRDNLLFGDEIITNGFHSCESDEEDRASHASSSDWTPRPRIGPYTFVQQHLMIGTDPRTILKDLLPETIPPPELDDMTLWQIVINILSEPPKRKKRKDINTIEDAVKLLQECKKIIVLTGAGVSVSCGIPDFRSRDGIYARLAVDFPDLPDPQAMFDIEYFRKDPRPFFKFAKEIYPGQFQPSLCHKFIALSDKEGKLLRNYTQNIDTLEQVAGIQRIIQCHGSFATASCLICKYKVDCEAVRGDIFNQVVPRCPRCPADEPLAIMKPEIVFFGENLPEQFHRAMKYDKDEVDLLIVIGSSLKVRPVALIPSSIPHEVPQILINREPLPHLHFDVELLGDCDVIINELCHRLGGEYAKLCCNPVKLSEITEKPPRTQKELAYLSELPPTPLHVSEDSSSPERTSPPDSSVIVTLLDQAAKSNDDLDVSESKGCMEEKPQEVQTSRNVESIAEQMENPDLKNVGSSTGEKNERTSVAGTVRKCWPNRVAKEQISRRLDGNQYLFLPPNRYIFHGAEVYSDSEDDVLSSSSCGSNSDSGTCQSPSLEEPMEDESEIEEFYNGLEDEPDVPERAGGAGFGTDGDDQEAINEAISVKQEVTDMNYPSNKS

AGS [24] = assay: Induction of apoptosis in human AGS cells assessed as change in mitochondrial transmembrane potential incubated for 1.5 hrs by DiOC6(3) dye-based flow cytometric analysis; type: functional, cell-based
[25] = target: T1, DNA topoisomerase 1 (Homo sapiens); assay: Inhibition of Top1 (unknown origin)-mediated relaxation of pBR322 DNA at 0.5 to 10 uM incubated for 30 mins by ethidium bromide staining-based gel electrophoresis assay; summary of the method: as §2
AGS [26] = assay: Upregulation of caspase3-directed PARP cleavage in human AGS cells at 1 to 5 uM after 24 hrs by Western blot analysis; type: functional, cell-based
[27] = target: T2, NAD-dependent protein deacetylase sirtuin-1 (Homo sapiens); assay: Inhibition of human recombinant SIRT1 deacetylase activity using Arg-His-Lys-Lys(epsilon-acetyl)-AMC as substrate incubated for 45 mins by fluorescence analysis
Calf thymus DNA = assay: Binding affinity to calf thymus double stranded DNA by spectrophotometric titration method; type: nucleic-acid assay; settings: Bos taurus
Summary of the method: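 Absorption spectra of compound recorded while double-stranded DNA concentration was increased (spectrophotometric titration); extinction at absorption maxima 540 and 585 nm and band shift followed.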

Row | IC50 (CCRF-CEM) [nM] | IC50 (L1210) [nM] | IC50 (K562 [5]) [nM] | IC50 (HeLa) [nM] | Structure (SMILES) | IC50 [3] [nM] | IC50 [4] [nM] | Activity (AGS [6]) | Activity (AGS [10]) | Activity (AGS [12]) | Activity (AGS [14]) | Ratio IC50 (K562 [16]) | Activity (AGS [17]) | Activity (AGS [19]) | Activity (AGS [22]) | further results
1 | 60 | 370 | 120 | – | COc1cccc2c1C(=O)c1c(O)c3c(c(O)c1C2=O)C[C@@](O)(C(=O)CO)C[C@@H]3O[C@H]1C[C@H](N)[C@H](O)[C@H](C)O1 [DOXORUBICIN] | 9750 | 110 | Active | – | – | – | – | – | – | – | Drug uptake (K562 [1]): Active; Drug uptake [2]: Not Active; Drug uptake [7]: Not Active
2 | 890 | 730 | – | 870 | NCCCNc1c2c(c(NCCCN)c3occc13)C(=O)c1ccccc1C2=O | – | 410 | – | – | – | – | – | – | – | – | –
3 | 97700 | 79300 | 49500 | 38400 | CN1CCN(C(=O)c2cc3c(NCCNC(=N)N)c4c(c(NCCNC(=N)N)c3o2)C(=O)c2ccccc2C4=O)CC1 | > 100000 | 4500 | – | inactive | inactive | inactive | >2 | inactive | inactive | inactive | inhibition [8]: Active; inhibition [9]: Active; Activity (AGS [11]): inactive; Activity (AGS [13]): Not Active; Activity (AGS [15]): inactive; Activity (AGS [18]): inactive; Activity (AGS [20]): inactive; Activity (AGS [21]): inactive
4 | 750 | 300 | 110 | 550 | NCCNc1c2c(c(NCCN)c3occc13)C(=O)c1ccccc1C2=O | 150 | 110 | Active | Active | Active | Active | 1.36 | Dose-dependent effect | Active | Active | inhibition [23]: Active; Activity (AGS [24]): Active
5 | 25000 | 26100 | 25200 | 61300 | CN1CCN(C(=O)c2cc3c(NCCN)c4c(c(NCCN)c3o2)C(=O)c2ccccc2C4=O)CC1 | > 100000 | 3100 | – | Active | – | Active | >4 | inactive | – | – | Activity (AGS [11]): inactive; inhibition [25]: inactive; Activity (AGS [15]): inactive; inhibition [23]: inactive; Activity (AGS [18]): inactive; Activity (AGS [26]): inactive; Activity (AGS [20]): inactive; Activity (AGS [21]): inactive
6 | – | – | – | 190 | CNCCNc1c2c(c(NCCNC)c3oc(C)cc13)C(=O)c1ccccc1C2=O | 4260 | 1600 | – | – | – | – | 35.5 | – | – | – | –
7 | 340 | 230 | 120 | 390 | CN(C)CCNc1c2c(c(NCCN(C)C)c3occc13)C(=O)c1ccccc1C2=O | 210 | 150 | Active | Active | Active | Active | 1.75 | Dose-dependent effect | Active | Active | Activity (AGS [24]): Active
8 | – | – | – | – | NC(=O)c1cccnc1 | – | – | – | – | – | – | – | – | – | – | inhibition [27]: Active
9 | 430 | 140 | 110 | 460 | O=C1c2ccccc2C(=O)c2c1c(NCCNCCO)c1ccoc1c2NCCNCCO | 9800 | 220 | Active | Active | Active | Active | 89.09 | Dose-dependent effect | Active | Active | Activity (AGS [24]): Active; Drug uptake [7]: Active
10 | – | – | – | – | N=C(N)NCCNc1c2c(c(NCCNC(=N)N)c3sccc13)C(=O)c1ccccc1C2=O | – | – | – | – | – | – | – | – | – | – | inhibition [8]: Active
11 | – | – | – | – | O=C1c2c(O)ccc(O)c2C(=O)c2c(NCCNCCO)ccc(NCCNCCO)c21 | – | – | – | – | – | – | – | – | – | – | Ka (Calf thymus DNA): 1 ×10⁶ /M
12 | 105000 | 26400 | – | 83800 | NCCNC(=O)c1cc2c(NCCN)c3c(c(NCCN)c2o1)C(=O)c1ccccc1C3=O | – | 6520 | – | – | – | – | – | – | – | – | –
13 | – | – | – | – | Cc1cc2c(NCCNC(=N)N)c3c(c(NCCNC(=N)N)c2o1)C(=O)c1ccccc1C3=O | – | – | – | – | – | – | – | – | – | – | inhibition [8]: Active
